In ChEMBL document CHEMBL1140196, “Synthesis and biological activities of some new fluorinated coumarins and 1-aza coumarins” (Eur J Med Chem, 2008):
The source made the active and inactive calls.

Key:
[1] = test system: Aspergillus niger; test: Antifungal activity against Aspergillus niger at 50 ug/mL after 48 hrs by cup-plate method; format: functional
[2] = test system: Escherichia coli; test: Antibacterial activity against Escherichia coli at 100 ug/mL after 48 hrs by cup-plate method; format: functional
[3] = test system: Bacillus; test: Antibacterial activity against […] at 100 ug/mL after 48 hrs by cup-plate method; format: functional
[4] = test system: Macrophomina phaseolina; test: Antifungal activity against Rhizoctonia bataticola at 100 ug/mL after 48 hrs by cup-plate method; format: functional
[5] = test system: Bacillus; test: Antibacterial activity against […] at 25 ug/mL after 48 hrs by cup-plate method; format: functional; settings: for zone of inhibition at 25 µg/mL: read-out: IZ
[6] = test system: Bacillus; test: Antibacterial activity against […] at 50 ug/mL after 48 hrs by cup-plate method; format: functional
[7] = test system: Aspergillus niger; test: Antifungal activity against Aspergillus niger at 100 ug/mL after 48 hrs by cup-plate method; format: functional
[8] = test system: Aspergillus niger; test: Antifungal activity against Aspergillus niger at 25 ug/mL after 48 hrs by cup-plate method; format: functional
[9] = test system: Macrophomina phaseolina; test: Antifungal activity against Rhizoctonia bataticola at 50 ug/mL after 48 hrs by cup-plate method; format: functional; settings: for zone of inhibition at 50 µg/mL: read-out: IZ
[10] = test system: Escherichia coli; test: Antibacterial activity against Escherichia coli at 25 ug/mL after 48 hrs by cup-plate method; format: functional; settings: for zone of inhibition at 25 µg/mL: read-out: IZ
[11] = test system: Macrophomina phaseolina; test: Antifungal activity against Rhizoctonia bataticola at 25 ug/mL after 48 hrs by cup-plate method; format: functional
[12] = test system: Escherichia coli; test: Antibacterial activity against Escherichia coli at 50 ug/mL after 48 hrs by cup-plate method; format: functional
[13] = test system: Rattus norvegicus; test: Antiinflammatory activity in Wistar rat assessed as inhibition of formalin-induced paw oedema volume at 100 mg/kg, po administered 30 mins before formalin challenge after 4 hrs relative to control; format: functional
How it was run: (§1)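 Oral dosing at 100 mg/kg as a 2% CMC suspension, 30 min before injecting 3.5% formalin into the paw. Groups of six Wistar rats of either sex. Paw volume read by mercury-displacement plethysmograph at 0 h (right after formalin) and at 1, 2, 3, 4 and 5 h. Percent inhibition versus plain 2% CMC controls; SEM reported.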

[14] = test system: Rattus norvegicus; test: Antiinflammatory activity in Wistar rat assessed as inhibition of formalin-induced paw oedema volume at 100 mg/kg, po administered 30 mins before formalin challenge after 3 hrs relative to control; format: functional; how it was run: as §1
[15] = Acute toxicity in ip dosed albino mouse after 24 hrs; format: organism-based; settings: in vivo
How it was run: (§2)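 Groups of six albino mice (20–25 g), fasted overnight, dosed once orally or intraperitoneally at 100 to 1000 mg kg^-1 body weight. Observed for 24 h for mortality and signs of acute toxicity (altered motor activity, tremors, convulsion, sedation, lacrimation). LD50 cut-off set at the highest dose tested, 1000 mg kg^-1.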

[16] = test system: Rattus norvegicus; test: Antiinflammatory activity in Wistar rat assessed as inhibition of formalin-induced paw oedema volume at 100 mg/kg, po administered 30 mins before formalin challenge after 1 hr relative to control; format: functional; how it was run: as §1
[17] = test system: Rattus norvegicus; test: Antiinflammatory activity in Wistar rat assessed as inhibition of formalin-induced paw oedema volume at 100 mg/kg, po administered 30 mins before formalin challenge after 2 hrs relative to control; format: functional; how it was run: as §1
[18] = test system: Rattus norvegicus; test: Antiinflammatory activity in Wistar rat assessed as inhibition of formalin-induced paw oedema volume at 100 mg/kg, po administered 30 mins before formalin challenge after 5 hrs relative to control; format: functional; how it was run: as §1
[19] = test system: Rattus norvegicus; test: Gastrointestinal toxicity in Wistar rat assessed as ulcerogenic effect at 400 mg/kg, po administered twice at 2 hrs interval after 4 hrs; format: organism-based; set-up: dose 400 mg/kg, route oral; settings: in vivo
How it was run: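 Male Wistar rats fasted 36 h, then given 400 mg/kg orally twice, 2 h apart. Animals killed 4 h later and the stomach examined for lesions; ulcer index recorded.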

[20] = test system: Mus musculus; test: Analgesic activity in albino mouse assessed as inhibition of acetic acid-induced writhing at 10 mg/kg, po; format: functional
How it was run: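 Acetic acid writhing test: 0.6% acetic acid at 0.1 ml/10 g given intraperitoneally to albino mice of both sexes (18–22 g). Compounds given orally at 10 mg/kg as a suspension in 5% carboxymethyl cellulose. Indomethacin 10 mg/kg was the reference under the same conditions.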

[21] = Acute toxicity in po dosed albino mouse after 24 hrs; format: organism-based; settings: in vivo; how it was run: as §2

SMILES	inhibition at 50 µg/mL [1] [%]	inhibition at 100 µg/mL [2] [%]	inhibition at 100 µg/mL [3] [%]	inhibition at 100 µg/mL [4] [%]	inhibition at 25 µg/mL [5] [%]	inhibition at 50 µg/mL [6] [%]	inhibition at 100 µg/mL [7] [%]	Activity [8]	inhibition at 50 µg/mL [9] [%]	zone of inhibition at 50 µg/mL [9] [mm]	inhibition at 25 µg/mL [10] [%]	zone of inhibition at 25 µg/mL [10] [mm]	Activity [11]	inhibition at 50 µg/mL [12] [%]	inhibition at 25 µg/mL [8] [%]	inhibition at 25 µg/mL [11] [%]	further results
Cc1ccc2c(COc3ccc(Cl)cc3)cc(=O)oc2c1	22	65	62	54	14	33	50	inactive	27	75	14	40	inactive	35	–	–	zone of inhibition at 25 µg/mL [5]: 40 mm
O=c1cc(COc2ccc(Cl)cc2)c2cc(Cl)ccc2[nH]1	25	50	60	55	–	31	53	inactive	33	84	–	–	inactive	30	–	–	Activity [5]: inactive; Activity [10]: inactive
O=c1cc(CNc2ccc(F)cc2)c2cc(Cl)ccc2o1	73	95	99	91	64	83	90	–	76	–	51	92	–	64	64	68	–
O=c1cc(CNc2ccc(F)cc2)c2c(ccc3ccccc32)o1	–	–	–	–	–	–	–	–	–	–	–	–	–	–	–	–	inhibition in vivo at 100 mg/kg [13]: 60%; inhibition in vivo at 100 mg/kg [14]: 53%; LD50 at 24 h [15]: > 800 mg/kg; inhibition in vivo at 100 mg/kg [16]: 63%; inhibition in vivo at 100 mg/kg [17]: 35%; inhibition in vivo at 100 mg/kg [18]: 77%; UI [19]: 64.93; inhibition in vivo at 10 mg/kg [20]: 10.5%; LD50 at 24 h [21]: > 1000 mg/kg
Cc1ccc2c(CNc3ccc(Br)cc3)cc(=O)oc2c1	23	64	63	59	21	37	55	inactive	35	90	13	38	inactive	35	–	–	zone of inhibition at 25 µg/mL [5]: 50 mm
Cc1cccc2c(CNc3ccc(F)cc3)cc(=O)[nH]c12	–	–	–	–	–	–	–	–	–	–	–	–	–	–	–	–	inhibition in vivo at 100 mg/kg [13]: 73%; inhibition in vivo at 100 mg/kg [14]: 6%; LD50 at 24 h [15]: > 700 mg/kg; inhibition in vivo at 100 mg/kg [16]: 23%; inhibition in vivo at 100 mg/kg [17]: 28%; inhibition in vivo at 100 mg/kg [18]: 85%; UI [19]: 55.35; inhibition in vivo at 10 mg/kg [20]: 67%; LD50 at 24 h [21]: > 1000 mg/kg
COC1=CC(=O)C[C@@H](C)[C@]12Oc1c(Cl)c(OC)cc(OC)c1C2=O [GRISEOFULVIN]	100	100	100	100	100	100	100	–	100	–	100	–	–	100	100	100	–
Cc1cccc2c(COc3ccc(F)cc3)cc(=O)[nH]c12	36	57	62	58	–	31	60	–	36	90	–	–	–	33	22	21	Activity [5]: inactive; zone of inhibition at 25 µg/mL ([8]; read-out: IZ): 52 mm; Activity [10]: inactive
